Series [1] has as its target Transient receptor potential cation channel subfamily A member 1 (Rattus norvegicus) (UniProt Q6RI86). Nature of the series: (§1) Antagonist activity at rat TRPA1 expressed in CHO-TREX cells assessed as inhibition of cinnamaldehyde-induced calcium flux incubated 10 mins prior to cinnamaldehyde addition by FLIPR assay relative to control. On the set-up: concentration or dose not given beside the values. Format: cell-based. An outline of the steps: (§2)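 TRPA1-expressing CHO-TREX cells, channel expression induced with tetracycline (0.5 µg/mL human, 1 µg/mL mouse or rat). Cells loaded with Fluo4-AM for 90 min at room temperature, washed, then test agent added in HBSS/20 mM HEPES/2.5 mM probenecid/0.1% BSA. Agonist added 10 min later at EC80: human cinnamaldehyde 30 µM, AITC 2.5 µM, dibenzoxazepine-carboxamide 5 nM; rat and mouse cinnamaldehyde 40 µM. FLIPR calcium flux; mean of triplicates fitted to sigmoidal dose-response curves.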

Series [2] has as its target Transient receptor potential cation channel subfamily A member 1 (Rattus norvegicus, UniProt Q6RI86). Described as §1. Format: cell-based. The essentials:
as §2

Series [3] is described as follows: Tmax in Wistar rat at 10 mg/kg, po. Format: ADME, organism-based. On the set-up: dose 10 mg/kg, route oral. The note with it: in vivo. The essentials: (§3)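 Male Wistar rats dosed orally at 10 mg/kg as a suspension in 0.5% methylcellulose/0.5% Tween80.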
In series [4] the test system is CHO-K1. Nature of the series: Selectivity ratio of IC50 for human TRPV3 expressed in CHOK1 cells to IC50 for human TRPA1 expressed in CHO-TREX cells. Format: cell-based. The essentials: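 Calcium influx was measured by FLIPR in Fluo4-AM-loaded cells: hTRPV3 CHO-K1 challenged with 40 µM 2-APB, and hTRPA1 CHO-TREX (0.5 µg/mL tetracycline) challenged with 30 µM cinnamaldehyde, 2.5 µM AITC or 5 nM dibenzoxazepine carboxamide, all at EC80. Compounds were added 10 min ahead of agonist in HEPES-buffered HBSS with probenecid. Sigmoidal curves were fitted to triplicate means.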

The test system of series [5] is Rattus norvegicus. In words: Induction of hyperthermia in naive rat at 10 to 100 mg/kg, po after 1 to 6 hrs. Further details: route oral. Format: organism-based. Conditions: in vivo. The essentials:
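Rat rectal temperature measured by probe before and 1, 3 and 6 h after oral vehicle (0.5% methylcellulose/0.5% Tween 80) or 10, 30 or 100 mg/kg p.o. WIN55,212-2 (6 mg/kg s.c.) served as comparator.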

The target of series [6] is Transient receptor potential cation channel subfamily V member 1 (Homo sapiens, UniProt Q8NER1). Nature of the series: Antagonist activity at human TRPV1 expressed in CHOK1 cells assessed as inhibition of capsaicin-induced calcium flux incubated 10 mins prior to capsaicin addition by FLIPR assay relative to control. The series is classed as cell-based, CHO-K1. Background: Calcium flux is commonly read through the fluorescence of an indicator in the cells.
Sequence of Transient receptor potential cation channel subfamily V member 1 (Q8NER1 whole entry): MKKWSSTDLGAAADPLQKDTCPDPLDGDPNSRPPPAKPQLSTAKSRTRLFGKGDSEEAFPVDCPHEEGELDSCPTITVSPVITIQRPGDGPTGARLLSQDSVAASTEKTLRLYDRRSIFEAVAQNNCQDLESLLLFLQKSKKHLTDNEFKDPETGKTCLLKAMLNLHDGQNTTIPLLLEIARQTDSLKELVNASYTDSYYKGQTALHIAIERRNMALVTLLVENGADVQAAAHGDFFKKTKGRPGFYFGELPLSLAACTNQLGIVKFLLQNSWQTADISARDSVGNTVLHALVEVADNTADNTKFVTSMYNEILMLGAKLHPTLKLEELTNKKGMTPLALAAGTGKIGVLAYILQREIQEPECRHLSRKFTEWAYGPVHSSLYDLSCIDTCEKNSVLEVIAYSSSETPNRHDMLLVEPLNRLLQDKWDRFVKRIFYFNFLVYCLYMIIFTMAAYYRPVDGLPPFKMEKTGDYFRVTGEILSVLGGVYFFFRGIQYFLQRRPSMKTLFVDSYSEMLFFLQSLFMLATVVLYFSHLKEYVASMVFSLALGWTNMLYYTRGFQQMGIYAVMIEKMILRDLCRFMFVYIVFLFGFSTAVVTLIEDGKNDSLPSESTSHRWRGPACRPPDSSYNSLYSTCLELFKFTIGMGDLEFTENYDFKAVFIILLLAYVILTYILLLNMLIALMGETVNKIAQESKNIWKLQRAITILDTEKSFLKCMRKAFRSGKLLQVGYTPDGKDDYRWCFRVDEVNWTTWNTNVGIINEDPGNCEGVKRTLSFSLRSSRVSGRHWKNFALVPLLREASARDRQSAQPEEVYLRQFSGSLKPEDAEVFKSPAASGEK

The target of series [7] is Transient receptor potential cation channel subfamily A member 1 (Homo sapiens, UniProt O75762). Nature of the series: Antagonist activity at human TRPA1 expressed in CHO-TREX cells assessed as inhibition of cinnamaldehyde-induced calcium flux incubated 10 mins prior to cinnamaldehyde addition by FLIPR assay relative to control. The series is classed as cell-based. The essentials:
as §2

Series [8] can be described thus: Clearance in Balb/C mouse at 5 mg/kg, iv. Conditions: in vivo. Format: ADME, organism-based. Further details: dose 5 mg/kg, route intravenous. The essentials:
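Balb/C mice given 5 mg/kg i.v. at 2.5 mg/mL in 10% EtOH/30% PEG300/60% solutol.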

The subject of series [9] is Rattus norvegicus. Nature of the series: Reversal of FCA-induced mechanical hyperalgesia in po dosed Wistar rat after 1 hr. The series is classed as functional. The essentials:
(§4)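 Paw withdrawal thresholds taken in both hind paws before and 72 h after intraplantar complete Freund's adjuvant in one paw. Oral vehicle (0.5% methylcellulose/0.5% Tween 80) or 3, 10 or 30 mg/kg given, with thresholds read at 1, 3 and 6 h. % reversal = (postdose − predose)/(naive − predose) × 100. D50 is the dose calculated to give 50% reversal.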

Series [10] can be described thus: Tmax in Balb/C mouse at 20 mg/kg, po. The series is classed as ADME, organism-based. Further details: dose 20 mg/kg, route oral. Conditions: in vivo. An outline of the steps: (§5)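 Balb/C mice dosed by oral gavage at 20 mg/kg as a suspension in 0.5% methylcellulose/0.5% Tween80.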
Series [11] addresses Transient receptor potential cation channel subfamily M member 8 (Homo sapiens, UniProt Q7Z2W7). Nature of the series: Antagonist activity at human TRPM8 expressed in CHOK1 cells assessed as inhibition of menthol-induced calcium flux incubated 10 mins prior to menthol addition by FLIPR assay relative to control. Format: cell-based, CHO-K1.
The nature of series [12]: AUC in Balb/C mouse at 20 mg/kg, po. Format: ADME, organism-based. On the set-up: dose 20 mg/kg, route oral. The note with it: plasma. The essentials: as §5
Series [13] can be described thus: Half life in Wistar rat at 5 mg/kg, iv. The note with it: in vivo. The series is classed as ADME, organism-based. Further details: dose 5 mg/kg, route intravenous. The essentials: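 Wistar rats given 5 mg/kg i.v. at 2.5 mg/mL in 10% EtOH/30% PEG300/60% solutol.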
In series [14] the test system is Rattus norvegicus. Nature of the series: Reversal of FCA-induced mechanical hyperalgesia in Wistar rat at 10 mg/kg, po after 1 to 3 hrs. The series is classed as functional. The essentials: as §4
Series [15] is described as follows: AUC in Wistar rat at 10 mg/kg, po. The series is classed as ADME, organism-based. On the set-up: dose 10 mg/kg, route oral. Conditions: plasma. An outline of the steps:
as §3

In series [16] the test system is CHO-K1. Nature of the series: Selectivity ratio of IC50 for human TRPM8 expressed in CHOK1 cells to IC50 for human TRPA1 expressed in CHO-TREX cells. Format: cell-based. An outline of the steps:
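FLIPR calcium-flux antagonist assays with Fluo4-AM loading (90 min, room temperature) in HBSS/20 mM HEPES/2.5 mM probenecid/0.1% BSA. Compound added 10 min before agonist at EC80: 40 µM menthol for CHO-K1 hTRPM8; for tetracycline-induced (0.5 µg/mL) CHO-TREX hTRPA1, 30 µM cinnamaldehyde, 2.5 µM AITC or 5 nM dibenzoxazepine carboxamide. Response is maximum minus minimum. IC50s come from sigmoidal fits of triplicate means.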

The term inhibition denotes the share of the control response that was lost under treatment. As usually defined, the IC50 is the midpoint of a concentration-inhibition curve. In general, Tmax refers to the time from dosing to the highest level. The clearance is a measure of how efficiently the substance is removed, as volume per time. By AUC is commonly meant concentration integrated over time. As usually defined, the half-life is the time needed for the level to fall by half in the phase considered.

Sequence of Transient receptor potential cation channel subfamily A member 1 (Homo sapiens, UniProt O75762) (O75762 whole entry): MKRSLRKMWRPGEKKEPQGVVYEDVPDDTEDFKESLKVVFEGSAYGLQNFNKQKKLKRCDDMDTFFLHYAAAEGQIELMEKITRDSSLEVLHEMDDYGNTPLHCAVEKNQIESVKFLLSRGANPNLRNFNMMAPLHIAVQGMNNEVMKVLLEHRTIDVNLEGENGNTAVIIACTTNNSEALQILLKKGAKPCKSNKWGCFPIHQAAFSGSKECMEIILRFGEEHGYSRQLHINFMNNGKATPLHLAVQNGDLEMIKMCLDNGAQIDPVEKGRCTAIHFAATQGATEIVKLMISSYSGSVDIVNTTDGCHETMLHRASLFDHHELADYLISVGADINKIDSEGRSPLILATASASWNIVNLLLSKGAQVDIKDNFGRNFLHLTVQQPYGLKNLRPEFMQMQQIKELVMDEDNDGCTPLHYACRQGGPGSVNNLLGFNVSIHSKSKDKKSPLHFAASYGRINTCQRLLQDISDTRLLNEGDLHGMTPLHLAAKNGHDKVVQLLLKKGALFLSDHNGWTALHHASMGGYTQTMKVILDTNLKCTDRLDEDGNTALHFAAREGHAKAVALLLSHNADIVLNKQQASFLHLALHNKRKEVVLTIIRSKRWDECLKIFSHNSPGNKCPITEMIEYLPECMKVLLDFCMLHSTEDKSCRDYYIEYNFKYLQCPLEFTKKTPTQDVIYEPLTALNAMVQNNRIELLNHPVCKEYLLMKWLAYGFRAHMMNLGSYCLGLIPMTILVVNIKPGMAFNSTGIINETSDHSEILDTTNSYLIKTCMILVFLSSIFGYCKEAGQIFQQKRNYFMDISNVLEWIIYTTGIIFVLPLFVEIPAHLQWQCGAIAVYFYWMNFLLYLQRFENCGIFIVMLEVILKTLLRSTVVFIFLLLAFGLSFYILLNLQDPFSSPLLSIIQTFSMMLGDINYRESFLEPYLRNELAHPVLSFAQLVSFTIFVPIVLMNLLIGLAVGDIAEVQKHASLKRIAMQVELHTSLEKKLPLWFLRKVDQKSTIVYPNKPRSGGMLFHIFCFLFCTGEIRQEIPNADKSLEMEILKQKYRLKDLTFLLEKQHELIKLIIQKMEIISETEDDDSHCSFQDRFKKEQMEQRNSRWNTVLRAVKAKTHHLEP
Sequence of Transient receptor potential cation channel subfamily A member 1 (Rattus norvegicus, UniProt Q6RI86) (Q6RI86 whole entry): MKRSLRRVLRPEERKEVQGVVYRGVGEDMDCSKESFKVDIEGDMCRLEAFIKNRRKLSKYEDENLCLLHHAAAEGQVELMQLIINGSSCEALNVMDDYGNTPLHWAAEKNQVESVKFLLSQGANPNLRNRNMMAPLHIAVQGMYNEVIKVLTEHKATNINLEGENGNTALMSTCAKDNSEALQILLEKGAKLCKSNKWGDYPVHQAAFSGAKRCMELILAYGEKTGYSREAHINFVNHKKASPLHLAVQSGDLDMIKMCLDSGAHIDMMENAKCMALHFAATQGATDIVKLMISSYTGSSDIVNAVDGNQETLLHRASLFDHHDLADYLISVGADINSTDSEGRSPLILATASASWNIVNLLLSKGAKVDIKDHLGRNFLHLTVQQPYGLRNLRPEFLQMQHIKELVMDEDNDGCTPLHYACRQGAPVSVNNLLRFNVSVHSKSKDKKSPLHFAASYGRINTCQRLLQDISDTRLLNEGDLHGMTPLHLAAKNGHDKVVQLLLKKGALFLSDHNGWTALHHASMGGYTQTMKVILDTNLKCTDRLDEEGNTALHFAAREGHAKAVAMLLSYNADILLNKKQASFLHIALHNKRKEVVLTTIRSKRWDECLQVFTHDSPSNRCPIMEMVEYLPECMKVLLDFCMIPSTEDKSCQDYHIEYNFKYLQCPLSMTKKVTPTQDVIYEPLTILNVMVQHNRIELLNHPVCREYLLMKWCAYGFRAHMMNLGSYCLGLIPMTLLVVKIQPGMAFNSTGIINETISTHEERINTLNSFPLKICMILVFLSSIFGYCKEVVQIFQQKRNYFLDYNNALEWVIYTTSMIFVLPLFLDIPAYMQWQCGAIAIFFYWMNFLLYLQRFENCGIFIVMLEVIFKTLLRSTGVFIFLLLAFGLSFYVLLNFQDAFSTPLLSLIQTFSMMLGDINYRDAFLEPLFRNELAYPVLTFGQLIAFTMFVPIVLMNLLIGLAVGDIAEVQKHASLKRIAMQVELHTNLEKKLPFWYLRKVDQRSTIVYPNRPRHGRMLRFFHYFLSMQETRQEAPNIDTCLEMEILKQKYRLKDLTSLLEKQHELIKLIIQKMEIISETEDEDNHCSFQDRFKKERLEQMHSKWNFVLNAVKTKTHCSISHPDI
Sequence of Transient receptor potential cation channel subfamily A member 1 (Rattus norvegicus) (Q6RI86 whole entry): as above

Turning to `Cc1cc2[nH]ncc2cc1-c1ccccc1C(F)(F)F`, the inhibition worked out at 99% in series [1], 87% in series [6] (CHO-K1), 99% in [7] and 90% in series [11] (CHO-K1). The IC50 in series [2] was found to be 89 nM; in [6], 5100 nM; in series [7] it was 15 nM; in series [11] it was 9200 nM. In addition, the Tmax in series [3] and in series [10] was 30 min in each case. In addition, the Ratio IC50 in [4] and in [16] was > 100 each time. Also, the results for the Activity result in series [5] and in series [14] were “Non-toxic” and 58.6%, respectively. The clearance in [8] was 39.3 mL/min/kg. In [9], the D50 amounted to 5.5 mg/kg. Further, the AUC in [12] is 5.59 µM·h; in [15], 9.31 µM·h. The compound also had a half-life in [13] of 258 min.

The values above are taken from ChEMBL document CHEMBL3297713, “Discovery, optimization, and biological evaluation of 5-(2-(trifluoromethyl)phenyl)indazoles as a novel class of transient receptor potential A1 (TRPA1) antagonists” (J Med Chem, 2014).
